Test [1] in a line: Inhibition of rabbit small-intestinal Acyl coenzyme A:cholesterol acyltransferase 1. On the set-up: species or system Oryctolagus cuniculus. In short, it runs like this: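 Source: intestinal mucosa microsomes from cholesterol-fed Japanese white rabbits. Mucosa homogenized in 40 mM phosphate pH 7.4 with 30 mM EDTA, 50 mM KCl and 0.1 M sucrose; spun 10000g for 30 min, then 105000g for 1 h, at 4 °C.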

Test [2] deals with Rattus norvegicus. Description: Serum total cholesterol-lowering activity in the cholesterol-fed rats expressed as the ratio of the observed reduction to the difference between the control and normal levels 100 (3 mg/kg po). The class given is functional. The procedure, abridged:
(§1)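 Male Wistar rats (8–9 weeks, 200 g, n = 6/group) on normal chow for 7 days, then a 2% cholesterol/1% cholic acid/12% coconut oil diet for 3 days. Compound in 0.5% methyl cellulose given orally once daily for 3 days at the listed dose; controls got vehicle. After a 16 h fast, aortic blood taken; serum cholesterol measured enzymatically. % change = (A−B)/(B−C)×100, with B = control and C = normal-diet rats.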

Test [3] relates to Rattus norvegicus. Description: Serum total cholesterol-lowering activity in the cholesterol-fed rats expressed as the ratio of the observed reduction to the difference between the control and normal levels 100 (0.3 mg/kg po). The class given is functional. In short, it runs like this:
as §1

For test [4], the system named is Rattus norvegicus. The test can be described thus: Serum total cholesterol-lowering activity in the cholesterol-fed rats expressed as the ratio of the observed reduction to the difference between the control and normal levels 100. (0.3 mg/kg, po). The class given is functional. In short, it runs like this:
as §1

A short description of test [5]: Ability to inhibit rabbit liver Acyl coenzyme A:cholesterol acyltransferase 1. Set-up: species or system Oryctolagus cuniculus. In short, it runs like this:
(§2)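 Liver microsomes from Japanese white rabbits, prepared in 0.154 M phosphate buffer pH 7.4 with 40 mM NaF. Assay mix: 36 μM BSA, 2 mM DTT, 0.5 mg/mL microsomes, sonicated liposomes (PC:PS:cholesterol 3:1:8, 8 mg/mL cholesterol). Compound added as 1% (v/v) DMSO solution, preincubated 3 min at 37 °C. Reaction started with 43 μM [14C]oleoyl-CoA, 10 min at 37 °C. Cholesteryl oleate radioactivity measured; IC50 determined.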

The species named for test [6] is Rattus norvegicus. The test can be described thus: IC50 is the concentration that inhibits 50% of the enzyme activity was evaluated by measuring the ability to inhibit acetyl-LDL-induced cholesteryl ester accumulation in rat peritoneal macrophages. The class given is functional. The procedure, abridged:
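Peritoneal macrophages from nonstimulated male Wistar rats (250–300 g), 3 × 10^6 per dish in 10% FBS-DMEM, adhered 2 h at 37 °C in 5% CO2. Washed in 3% BSA-DMEM, then incubated 16 h with 25 µg/mL acetylated human LDL, [14C]oleate-BSA and compound. Lipids extracted in hexane–2-propanol with [3H]cholesteryl oleate recovery standard. Cholesteryl oleate isolated by TLC and counted; IC50 determined for ester accumulation.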

Test [7] is described as follows: Ability to inhibit rabbit liver Acyl coenzyme A:cholesterol acyltransferase 1. On the set-up: species or system Oryctolagus cuniculus. The procedure, abridged:
as §2

Test [8] deals with Rattus norvegicus. Description: Serum total cholesterol-lowering activity in the cholesterol-fed rat expressed as the ratio of the observed reduction to the difference between the control and normal levels 100 (0.1 mg/kg po). The test is classed as functional. The procedure, abridged: as §1
The subject of test [9] is Rattus norvegicus. The test can be described thus: Serum total cholesterol-lowering activity in the cholesterol-fed rat expressed as the ratio of the observed reduction to the difference between the control and normal levels 100 (0.3 mg/kg, po). The class given is functional. In short, it runs like this: as §1
The test system of test [10] is Rattus norvegicus. The test can be described thus: Serum total cholesterol-lowering activity in the cholesterol-fed rats expressed as the ratio of the observed reduction to the difference between the control and normal levels 100 (0.1 mg/kg po). The test is classed as functional. The note with it: in the assay text read “1 mg/kg po” for “0.1 mg/kg po”. In short, it runs like this: as §1

Test [11] deals with Rattus norvegicus. The test can be described thus: Serum total cholesterol-lowering activity in the cholesterol-fed rat expressed as the ratio of the observed reduction to the difference between the control and normal levels 100 (3 mg/kg po). The class given is functional. The procedure, abridged:
as §1

For test [12], the system named is Rattus norvegicus. The test can be described thus: Serum total cholesterol-lowering activity in the cholesterol-fed rats expressed as the ratio of the observed reduction to the difference between the control and normal levels 100 (10 mg/kg po). The class given is functional. The procedure, abridged: as §1

SMILES strings stand for the structures.

Usually IC50 stands for the midpoint of a concentration-inhibition curve. A higher IC50 goes with a need for much substance. `CCCCCCOc1ccc(CCCC(C)(C)C(=O)Nc2c(OC)ccc3c2OCCC3=O)cc1` returned an IC50 in [1] of 16 nM. Moreover, in the test with Rattus norvegicus [2], the Change is given as -65%.
As for `COc1ccc(OCCCCOc2ccc3c(c2NC(=O)C(C)(C)C)OCCC3=O)cc1`, in test [1], 43 nM corresponded to half-maximal inhibition (IC50).
Same read-out and setting: to `COc1ccc2c(c1NC(=O)C(C)(C)CCCc1ccc(CC(C)C)cc1)OCCC2=O` belongs 17 nM; to `COc1ccc2c(c1NC(=O)C(C)(C)CCCCCCOCC(C)C)OCCC2=O`, 26 nM; to `COc1ccc2c(c1NC(=O)C(C)(C)CCCCCCc1ccccc1)OCCC2=O`, 44 nM.
For the compound `COc1ccc2c(c1NC(=O)C(C)(C)CCCCCCOc1ccc(Cl)cc1)OCCC2=O`, in test [1], the IC50 turned out to be 64 nM. Also, the Change in the test on Rattus norvegicus [3] and in the test on Rattus norvegicus [4] was -53% throughout.
`Cc1ccc2c(c1NC(=O)C(C)(C)CCCCOc1ccc(Cl)cc1)OCCC2=O`: inhibition in [1] was half-maximal at 510 nM (IC50).
On the same count and under the same terms, to `CCCCCCCCCCC(C)(C)C(=O)Nc1c(C)ccc2c1OCCC2=O` belongs 210 nM.
On the same count and under the same terms, to `COc1ccc(C(=O)Nc2c(C)ccc3c2OCCC3=O)cc1` belongs more than 1000 nM.
On the same count and under the same terms, to `CCCCCCCCCCC(C)(C)C(=O)Nc1c2c(cc(N(C)C)c1OC)C(=O)CCO2` belongs more than 200 nM; to `CCCCCCCCCCC1(C(=O)Nc2c(C)ccc3c2OCCC3=O)CCCC1`, 170 nM; to `Cc1cc(C)c2c(c1NC(=O)C(C)(C)CCCCCOc1ccc(Cl)cc1)OCCC2=O`, 400 nM.
For `CCCCCCCCCCC(C)(C)C(=O)Nc1c(OCCC)ccc2c1OCCC2=O`, in [1], the IC50 is 14 nM.
Same read-out and setting: to `CCCCCCCCC(C)(C)C(=O)Nc1c(OC)ccc2c1OCCC2=O` belongs 31 nM; to `COc1ccc2c(c1NC(=O)c1ccc(OCCCCCCOCC(C)C)cc1)OCCC2=O`, 40 nM.
For the compound `CCCCCCCCCCC(C)(C)C(=O)Nc1c(OC)ccc2c(=O)cc(CC)oc12`, the IC50 in test [1] was found to be 780 nM.
On the same count and under the same terms, the result for `CC(C)(C)C(=O)Nc1c(OCCCCCCc2ccccc2)ccc2c1OCCC2=O` reads 24 nM; that for `CCCCCCCCCCCCC(C)(C)C(=O)Nc1c(OC)ccc2c1OCCC2=O`, 7.5 nM.
The same measure, in the same setting: the result for `CCCCCCCCCCC(C)(C)C(=O)Nc1c(OC)ccc2c1OCCC2` reads 180 nM.
On the same count and under the same terms, to `CCCCCCCCCCOc1ccc(C(=O)Nc2c(OC)ccc3c2OCCC3=O)cc1` belongs 12 nM.
Regarding `Cc1ccc2c(=O)ccoc2c1NC(=O)C(C)(C)CCCCCOc1ccc(Cl)cc1`, in [1], the IC50 is more than 500 nM.
For the compound `COc1ccc2c(c1NC(=O)c1ccc(OCCCCCCOc3ccc(Cl)cc3)cc1)OCCC2=O`, the IC50 was determined as 59 nM in test [5], 26 nM in [1] and 220 nM in the test listed under Rattus norvegicus [6]. For the same compound, the results for the Change in the test on Rattus norvegicus [2] and in the test on Rattus norvegicus [4] were -79% and -56%, respectively.
For the compound `CCCOCCCCCCC(C)(C)C(=O)Nc1c(OC)ccc2c1OCCC2=O`, it took 30 nM to reach half-maximal inhibition in [1] (IC50).
For `CCCCCCCCCCC1(C(=O)Nc2c(C)ccc3c2NCCC3=O)CCCC1`, in [1], half-maximal inhibition (IC50) required 430 nM.
For `CCCCCCCCCCC(C)(C)C(=O)Nc1c(Cl)ccc2c1OCCC2=O`, 150 nM corresponded to half-maximal inhibition in [1] (IC50).
In test [1], `CCCCCCCCCCOc1ccc2c(=O)ccoc2c1NC(=O)C(C)(C)C` returned an IC50 of 130 nM.
The same measure, in the same setting: the result for `CCCCCCCCCCC(C)(C)C(=O)Nc1c2c(cc([N+](=O)[O-])c1OC)C(=O)CCO2` reads 34 nM; that for `CCCCCCCCCCOc1ccc2c(c1NC(C)=O)OCCC2=O`, 300 nM.
As to `CCCCCCCCCCC(C)(C)C(=O)Nc1c(OC)ccc2c1OCCC2=O`, the IC50 turned out to be 16 nM in test [7], 13 nM in test [1] and 160 nM in the test listed under Rattus norvegicus [6]. Moreover, the Change is listed as -61% in the test with Rattus norvegicus [8] and -66% in the test on Rattus norvegicus [9].
In test [1], `Cc1ccc2c(c1NC(=O)c1ccccc1)OCCC2=O` came in with an IC50 of more than 1000 nM.
On the same count and under the same terms, the result for `CCCCCCCCCCC(C)(C)C(=O)Nc1c(OC)c(NC)cc2c1OCCC2=O` reads 49 nM; that for `Cc1ccc2c(c1NC(=O)C(C)(C)Cc1ccccc1)OCCC2=O`, more than 1000 nM.
The compound `COc1ccc2c(c1NC(=O)C(C)(C)CCCCCCOc1ccc(Cl)cc1)C(=O)CCO2` came in with an IC50 in [1] of 180 nM.
In test [1], `CCCCCCCCCCOc1cc(C)c(C(=O)Nc2c(OC)ccc3c2OCCC3=O)c(C)c1` returned an IC50 of more than 200 nM.
Same read-out and setting: the result for `CCCCCCCCCCOc1ccc2c(c1NC(=O)c1ccc(OCCCCCCOc3ccc(Cl)cc3)cc1)OCCC2=O` reads 540 nM.
In test [1], `CCCc1ccc(CCCC(C)(C)C(=O)Nc2c(OC)ccc3c2OCCC3=O)cc1` yielded a half-maximal inhibitory concentration (IC50) of 27 nM. Also, the Change in the test on Rattus norvegicus [10] is on record as -54%.
In the case of `CCCCCCCCCCOc1ccc(C(=O)Nc2c(OCCCCCCCCCC)ccc3c2OCCC3=O)cc1`, in [1], the half-inhibitory concentration (IC50) is more than 100 nM.
Regarding `CCCCCCCCCCC(C)(C)C(=O)Nc1c(OC)cc(OC)cc1OC` [CL-976], the IC50 in test [7] stood at 149 nM; in [1] it was 140 nM; in the test listed under Rattus norvegicus [6] it was 3800 nM. Further, the Change in the test with Rattus norvegicus [11] is -50%.
In turn, `CCCCCCCCCCOc1ccc2c(c1NC(=O)C(C)(C)CCCCCCCCCC)OCCC2=O` returned an IC50 in [1] of 850 nM.
In test [1], `Cc1ccc2c(c1NC(=O)C(C)(C)CCCCCOc1ccc(Cl)cc1)OCCC2=O` returned an IC50 of 470 nM. Also, the Change in the test with Rattus norvegicus [12] is listed as -53%.
In turn, `CCCCCCCCCCOc1ccc2c(c1NC(=O)C(C)(C)CCCCCCOc1ccc(Cl)cc1)OCCC2=O` registered an IC50 in test [1] of 140 nM.
Still for that read-out and setting: to `CCCCCCCCCCC(C)(C)C(=O)Nc1c(OC)ccc2c(=O)ccoc12` belongs 77 nM.
For `CCCCCCCCCCOc1ccc2c(c1NC(=O)C(C)(C)C)OCCC2=O`, the figures for the IC50 (in test [7]; in [1]; in the test listed under Rattus norvegicus [6]) were 22 nM, 14 nM and 130 nM, respectively. Further, in the test with Rattus norvegicus [9], the Change was -45%.

For the origin of these results see ChEMBL document CHEMBL1128510, “Potent inhibitors of acyl-CoA:cholesterol acyltransferase. Structure-activity relationships of novel N-(4-oxochroman-8-yl)amides” (J Med Chem, 1995).
